Values after ≈ are worked out from the molar mass of the structure shown. Active and inactive are the calls of the source. The calls are words filed in the database; no cut-off is given here.
Assays:
Pseudomonas aeruginosa [1] = assay: Antibacterial activity against Pseudomonas aeruginosa PA1145 in BALB/c mouse model of lung infection assessed as reduction in log10CFU per gram of lung at 40 mg/kg, iv bid administered 2 to 12 hrs of post-infection measured after 24 hrs relative to untreated control; assay type: functional
In short: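 Female BALB/c mice, 18 to 20 g, infected intranasally under light anesthesia with ~ 2 x 10^7 CFU/mouse of P. aeruginosa PA1145 (cystic fibrosis isolate) in 0.05 mL. Treatment at 2 and 12 h post-infection, IV, or intranasally for tobramycin; n = 6 per group. Lungs harvested 24 h after treatment began, homogenized, plated on MacConkey medium, incubated overnight at 37 °C in 5% CO2. CFU per gram lung compared with T = 24 h untreated control.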

Pseudomonas aeruginosa [2] = assay: Antibacterial activity against Pseudomonas aeruginosa PA1145 in BALB/c mouse model of lung infection administered as iv bid for 2 to 12 hrs of post-infection measured after 24 hrs; assay type: functional
In short: (§1)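 Female BALB/c mice (18–20 g) infected intranasally with ~2 x 10^7 CFU/mouse P. aeruginosa PA1145 (cystic fibrosis isolate) under light anesthesia. Dosing at 2 and 12 h post-infection, IV (compound, tigecycline, amikacin) or intranasal (tobramycin); n = 6 per group. Lungs harvested 24 h after treatment start, homogenized, plated on MacConkey agar, 37 °C overnight; CFU/g lung; Mann-Whitney vs T = 0 h or 24 h controls.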

Staphylococcus aureus [3] = assay: Antibacterial activity against gram-positive Staphylococcus aureus SA101 by CLSI method; assay type: functional
In short: (§2)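 Broth microdilution MIC per CLSI in cation-adjusted Mueller Hinton broth, prepared fresh and held at 4 °C. Defibrinated horse blood added where appropriate. Compounds serially diluted in sterile deionized water. Strains from ATCC unless otherwise noted. Runs accepted when comparator antibiotics fell within QC ranges for ATCC quality control strains.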

Pseudomonas aeruginosa [4] = assay: Antibacterial activity against gram-negative Pseudomonas aeruginosa PA555 by CLSI method; assay type: functional; in short: as §2
Staphylococcus aureus [5] = assay: Antibacterial activity against gram-positive Staphylococcus aureus SA158 harboring tet(K) by CLSI method; assay type: functional
In short: (§3)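 CLSI broth microdilution MIC in fresh cation-adjusted Mueller Hinton broth, supplemented with defibrinated horse blood where appropriate. Compounds serially diluted in sterile deionized water. Runs accepted when comparator antibiotics against ATCC quality-control strains fell within recommended ranges.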

Escherichia coli [6] = assay: Antibacterial activity against gram-negative Escherichia coli EC155 harboring tet(A) by CLSI method; assay type: functional; in short: as §3
Acinetobacter baumannii = assay: Antibacterial activity against gram-negative Acinetobacter baumannii AB250 by CLSI method; assay type: functional; in short: as §2
Proteus mirabilis = assay: Antibacterial activity against gram-negative Proteus mirabilis PM385 by CLSI method; assay type: functional; in short: as §2
Streptococcus pneumoniae [7] = assay: Antibacterial activity against gram-positive Streptococcus pneumoniae SP160 harboring tet(M) by CLSI method; assay type: functional; in short: as §3
Escherichia coli [8] = assay: Antibacterial activity against gram-negative Escherichia coli EC107 by CLSI method; assay type: functional; in short: as §2
[9] = system: Stenotrophomonas maltophilia; assay: Antibacterial activity against gram-negative Stenotrophomonas maltophilia SM256 by CLSI method; assay type: functional; in short: as §2
Enterococcus faecium = assay: Antibacterial activity against gram-positive Enterococcus faecium EFm404 harboring tet(M) by CLSI method; assay type: functional; in short: as §3
Enterococcus faecalis [10] = assay: Antibacterial activity against gram-positive Enterococcus faecalis EFs327 harboring tet(M) by CLSI method; assay type: functional; in short: as §3
Enterobacter cloacae = assay: Antibacterial activity against gram-negative Enterobacter cloacae EC1603 harboring tet(A) by CLSI method; assay type: functional; in short: as §3
Staphylococcus aureus [11] = assay: Antibacterial activity against gram-positive Staphylococcus aureus SA161 harboring tet(M) by CLSI method; assay type: functional; in short: as §3
Klebsiella pneumoniae [12] = assay: Antibacterial activity against gram-negative Klebsiella pneumoniae KP457 harboring blacTX-M-15 extended spectrum beta-lactamase gene by CLSI method; assay type: functional; in short: as §3
Burkholderia cenocepacia = assay: Antibacterial activity against gram-negative Burkholderia cenocepacia BC240 by CLSI method; assay type: functional
In short: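 Defibrinated horse blood added where appropriate. Compounds serially diluted in sterile deionized water. Strains from ATCC unless otherwise noted. Runs accepted when comparator antibiotics fell within QC ranges for ATCC quality control strains.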

Pseudomonas aeruginosa [13] = assay: Antibacterial activity against Pseudomonas aeruginosa PA1145 in BALB/c mouse model of lung infection administered intranasally as bid for 2 to 12 hrs of post-infection measured after 24 hrs; assay type: functional; in short: as §1
Pseudomonas aeruginosa [14] = assay: Antibacterial activity against Pseudomonas aeruginosa PA1145 in BALB/c mouse model of lung infection assessed as reduction in log10CFU per gram of lung at 40 mg/kg, in bid administered 2 to 12 hrs of post-infection measured after 24 hrs relative to untreated control; assay type: functional, organism-based; in short: as §1
Pseudomonas aeruginosa [15] = assay: Antibacterial activity against Pseudomonas aeruginosa PA694 in CD-1 mouse model of thigh infection assessed as reduction in log10CFU per gram of thigh at 15 mg/kg, iv bid administered 2 to 12 hrs of post-infection measured after 24 hrs relative to untreated control; assay type: functional
In short: (§4)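 Groups of 5 female specific-pathogen-free CD-1 mice, 22 ± 2 g. Right thigh inoculated intramuscularly with 3-5 x 10^6 CFU/mouse of P. aeruginosa PA694 (UTI isolate). Dosed IV at 5, 15 or 40 mg/kg at 2 and 12 h post-infection. Thigh muscle harvested at 24 h post-infection, homogenized in PBS (pH 7.4), plated on Brain Heart Infusion agar + 0.5% charcoal. Log10 CFU per gram thigh compared with 24 h untreated control.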

Pseudomonas aeruginosa [16] = assay: Antibacterial activity against Pseudomonas aeruginosa PA694 in CD-1 mouse model of thigh infection administered as iv bid for 2 to 12 hrs of post-infection measured after 24 hrs; assay type: functional
In short: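 Female specific-pathogen-free CD-1 mice (22 ± 2 g), groups of 5, inoculated intramuscularly into right thigh with 3-5 x 10^6 CFU/mouse P. aeruginosa PA694 (UTI isolate). IV dosing at 5, 15 and 40 mg/kg at 2 and 12 h post-infection. Thigh muscle harvested at 24 h, homogenized in PBS pH 7.4, plated on Brain Heart Infusion agar + 0.5% charcoal; CFU/g thigh vs untreated controls; Mann-Whitney.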

Pseudomonas aeruginosa [17] = assay: Antibacterial activity against Pseudomonas aeruginosa PA694 in CD-1 mouse model of thigh infection assessed as reduction in log10CFU per gram of thigh at 40 mg/kg, iv bid administered 2 to 12 hrs of post-infection measured after 24 hrs relative to untreated control; assay type: functional; in short: as §4
Pseudomonas aeruginosa [18] = assay: Antibacterial activity against Pseudomonas aeruginosa PA694 in CD-1 mouse model of thigh infection assessed as reduction in log10CFU per gram of thigh at 5 mg/kg, iv bid administered 2 to 12 hrs of post-infection measured after 24 hrs relative to untreated control; assay type: functional; in short: as §4
Streptococcus pneumoniae [19] = assay: Antibacterial activity against gram-positive Streptococcus pneumoniae SP193 by CLSI method; assay type: functional; in short: as §2
Enterococcus faecalis [20] = assay: Antibacterial activity against gram-positive Enterococcus faecalis EF159 harboring tet(M) by CLSI method; assay type: functional; in short: as §3
Klebsiella pneumoniae [21] = assay: Antibacterial activity against gram-negative Klebsiella pneumoniae KP194 by CLSI method; assay type: functional; in short: as §2
Klebsiella pneumoniae [22] = assay: Antibacterial activity against gram-negative Klebsiella pneumoniae KP153 harboring tet(A) by CLSI method; assay type: functional; in short: as §3

SMILES | Activity (Pseudomonas aeruginosa [1]) [deltalog10CFU] | MIC (Pseudomonas aeruginosa [2]) [µg/mL] | MIC (Staphylococcus aureus [3]) [µg/mL] | MIC (Pseudomonas aeruginosa [4]) [µg/mL] | MIC (Escherichia coli [6]) [µg/mL] | MIC (Acinetobacter baumannii) [µg/mL] | MIC (Proteus mirabilis) [µg/mL] | MIC (Escherichia coli [8]) [µg/mL] | MIC [9] [µg/mL] | MIC (Enterococcus faecalis [10]) [µg/mL] | MIC (Enterobacter cloacae) [µg/mL] | MIC (Staphylococcus aureus [11]) [µg/mL] | MIC (Klebsiella pneumoniae [12]) [µg/mL] | further results
NCC[C@H](O)C(=O)N[C@@H]1C[C@H](N)[C@@H](O[C@H]2O[C@H](CN)[C@@H](O)[C@H](O)[C@H]2O)[C@H](O)[C@H]1O[C@H]1O[C@H](CO)[C@@H](O)[C@H](N)[C@H]1O [AMIKACIN] | 3.6 | 4 (≈ 6.83 µM) |  |  |  |  |  |  |  |  |  |  |  | 
CN(C)c1cc(NC(=O)CNC(C)(C)C)c(O)c2c1C[C@H]1C[C@H]3[C@H](N(C)C)C(O)=C(C(N)=O)C(=O)[C@@]3(O)C(O)=C1C2=O [TIGECYCLINE] | 4.2 | 16 (≈ 27.3 µM) | 0.0625 (≈ 0.107 µM) | 16 (≈ 27.3 µM) | 1 (≈ 1.71 µM) | 8 (≈ 13.7 µM) | 4 (≈ 6.83 µM) | 0.125 (≈ 0.213 µM) | 2 (≈ 3.41 µM) | 0.125 (≈ 0.213 µM) | 4 (≈ 6.83 µM) | 0.125 (≈ 0.213 µM) | 1 (≈ 1.71 µM) | MIC (Staphylococcus aureus [5]): 0.125 µg/mL (≈ 0.213 µM); MIC (Streptococcus pneumoniae [7]): 0.0156 µg/mL (≈ 0.0266 µM); MIC (Enterococcus faecium): 0.0312 µg/mL (≈ 0.0533 µM); MIC (Burkholderia cenocepacia): 16 µg/mL (≈ 27.3 µM)
NC[C@H]1O[C@H](O[C@H]2[C@H](O)[C@@H](O[C@H]3O[C@H](CO)[C@@H](O)[C@H](N)[C@H]3O)[C@H](N)C[C@@H]2N)[C@H](N)C[C@@H]1O [TOBRAMYCIN] |  |  |  |  |  |  |  |  |  |  |  |  |  | MIC (Pseudomonas aeruginosa [13]): 1 µg/mL (≈ 2.14 µM); Activity (Pseudomonas aeruginosa [14]): inactive
C[C@@H](O)[C@H]1C(=O)N2C(C(=O)O)=C(S[C@@H]3CN[C@H](C(=O)N(C)C)C3)[C@H](C)[C@H]12 [MEROPENEM] |  |  |  |  |  |  |  |  |  |  |  |  |  | Activity (Pseudomonas aeruginosa [15]): 4.2 deltalog10CFU; MIC (Pseudomonas aeruginosa [16]): 0.125 µg/mL (≈ 0.326 µM); Activity (Pseudomonas aeruginosa [17]): 4.9 deltalog10CFU; Activity (Pseudomonas aeruginosa [18]): 2.9 deltalog10CFU
CN(C)[C@@H]1C(O)=C(C(N)=O)C(=O)[C@@]2(O)C(O)=C3C(=O)c4c(O)cccc4[C@@](C)(O)[C@H]3C[C@@H]12 [TETRACYCLINE] |  |  | 0.25 (≈ 0.563 µM) | > 32 | > 32 | > 32 | > 32 | 1 (≈ 2.25 µM) | 16 (≈ 36 µM) | > 32 | > 32 | > 32 | 8 (≈ 18 µM) | MIC (Streptococcus pneumoniae [19]): 0.125 µg/mL (≈ 0.281 µM); MIC (Enterococcus faecalis [20]): > 32 µg/mL; MIC (Klebsiella pneumoniae [21]): 16 µg/mL (≈ 36 µM); MIC (Klebsiella pneumoniae [22]): > 32 µg/mL

Reference: ChEMBL document CHEMBL4007456, “Heterocyclyl Tetracyclines. 1. 7-Trifluoromethyl-8-Pyrrolidinyltetracyclines: Potent, Broad Spectrum Antibacterial Agents with Enhanced Activity against Pseudomonas aeruginosa” (2017)
